Calls of active or inactive are those of the source. The calls are words filed in the database; no cut-off is given here.
Assays:
[1] = system: Glutamate NMDA receptor (Rattus norvegicus); experiment: Antagonist activity at NMDA receptor in Sprague-Dawley rat striatal synaptoneurosomes assessed as inhibition of NMDA/glycine-induced calcium flux at 100 uM by spectrofluorimetric analysis relative to control
[2] = target: T1, Glutamate NMDA receptor (Rattus norvegicus) (UniProt P35439+Q00959+Q00960+Q00961+Q62645+Q8VHN2+Q9R1M7); experiment: Antagonist activity at NMDA receptor in Sprague-Dawley rat striatal synaptoneurosomes assessed as inhibition of NMDA/glycine-induced calcium flux at 100 uM by spectrofluorimetric analysis relative to control; type: functional
How it was run: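 Male Sprague-Dawley rat brain synaptoneurosomes are loaded with Mag-Fura-2/Fura-2 AM (5 μM final) for 10 min at 37 °C and resuspended in Krebs-HEPES pH 7.4. Compounds at 100 μM (0.1% DMSO final) are preincubated 5 min at 37 °C. NMDA (100 μM) plus glycine (100 μM) is added at 10 s and ratiometric fluorescence is read. Results are % of the DMSO control, 3 preparations × 3 determinations.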

[3] = Antagonist activity at voltage gated calcium channel in Sprague-Dawley rat striatal synaptoneurosomes assessed as inhibition of KCl-induced calcium flux at 100 uM by spectrofluorimetric analysis relative to control; type: functional
How it was run: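 Rat synaptoneurosomes loaded with Fura-2 AM (5 μM final, 10 min, 37 °C) in Krebs-HEPES pH 7.4. Compounds at 100 μM (0.1% DMSO) are preincubated 5 min at 37 °C. Depolarization is done at 10 s with KCl (140 mM) solution. Baseline is subtracted from peak fluorescence, the KCl-induced rise is taken as 100%, and inhibition is expressed relative to it.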

[4] = target: T1, Glutamate NMDA receptor (Rattus norvegicus); experiment: Binding affinity to NMDA receptor in Sprague-Dawley rat striatal synaptoneurosomes at 100 uM after 30 mins by competition binding assay in presence of amantadine; type: protein-complex assay
How it was run: (§1)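 Unloaded rat synaptoneurosomes (0.6 mg/ml) are resuspended in Krebs-HEPES at 37 °C and given the fluorescent ligand (100 μM) alone or with a competitor at 100 μM (DMSO <0.1%). NMDA (100 μM) plus glycine (100 μM) is added, followed by 30 min at 37 °C. The pellet is washed and resuspended, and fluorescence is read at 324/455 nm. Results are % of ligand-alone intensity; n = 9.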

[5] = target: T1, Glutamate NMDA receptor (Rattus norvegicus); experiment: Binding affinity to NMDA receptor in Sprague-Dawley rat striatal synaptoneurosomes at 100 uM after 30 mins by competition binding assay in presence of NGP1-01; type: protein-complex assay
How it was run: as §1

Glutamate NMDA receptor = experiment: Antagonist activity at NMDA receptor in Sprague-Dawley rat striatal synaptoneurosomes assessed as inhibition of NMDA/glycine-induced calcium flux by spectrofluorimetric analysis; type: functional
How it was run: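 Fura-2 AM-loaded rat synaptoneurosomes in Krebs-HEPES pH 7.4 at 37 °C. Compound is preincubated 5 min at log-spaced concentrations. Calcium influx is triggered with NMDA (100 μM) plus glycine (100 μM) and measured by ratiometric spectrofluorimetry. The concentration-response is fitted to a four-parameter logistic equation; 3 preparations × 3 determinations.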

[6] = target: T1, Glutamate NMDA receptor (Rattus norvegicus); experiment: Binding affinity to NMDA receptor in Sprague-Dawley rat striatal synaptoneurosomes at 100 uM after 30 mins by competition binding assay in presence of MK-801; type: protein-complex assay
How it was run: as §1

With `O=C(NC12CC3CC(CC(C3)C1)C2)c1n[nH]c2ccccc12` the “inhibition (INH)” value [1] was 83.7% and the inhibition [2] was 16%.
For `O=C(NCCCNC12CC3CC(CC(C3)C1)C2)c1cc2ccccc2oc1=O`, the “inhibition (INH)” value [1] was 86.77%, the inhibition [2] was 13.2% and the “inhibition (INH)” value [3] was 67.99%.
`N#CCCNC12CC3CC(CC(C3)C1)C2` gave an inhibition [2] of 19.3%.
Compound `NCCCNC12CC3CC(CC(C3)C1)C2` has an inhibition (INH) [1] of 91%, an inhibition [2] of 9.01% and an inhibition (INH) [3] of 89.3%.
For `O=[N+]([O-])c1ccc(NCCCNC23CC4CC(CC(C4)C2)C3)c([N+](=O)[O-])c1`, the “inhibition (INH)” value [1] was 76.59%, the inhibition [2] was 23.4% and the “inhibition (INH)” value [3] was 88.5%.
`CN(C)c1cccc2c(S(=O)(=O)NC34CC5CC(CC(C5)C3)C4)cccc12` showed an inhibition [2] of 21.9%.
`O=[N+]([O-])c1ccc(NC23CC4CC(CC(C4)C2)C3)c([N+](=O)[O-])c1` showed an inhibition [2] of 19.2%.
With `CNc1ccccc1C(=O)NC12CC3CC(CC(C3)C1)C2` the inhibition [2] was “inactive”.
With `CNc1ccccc1C(=O)OC12C3C4CC5C6C4C1C6C1(OCCCN12)C53` (configuration not stated) the “inhibition (INH)” value [1] was 86.41%, the inhibition [2] was 12% and the “inhibition (INH)” value [3] was 84.79%.
For `O=C(OC12C3C4CC5C6C4C1C6C1(OCCCN12)C53)c1n[nH]c2ccccc12` (configuration not stated), the “inhibition (INH)” value [1] was 77.89%, the inhibition [2] was 13.6% and the “inhibition (INH)” value [3] was 83.62%.
For `OC12C3C4CC5C6C4C1C6C1(OCCCN21)C53` (configuration not stated), the “inhibition (INH)” value [1] was 77.29%, the inhibition [2] was 22.7% and the “inhibition (INH)” value [3] was 87.24%.
Work on `N#Cc1c2ccccc2cn1C12CC3CC(CC(C3)C1)C2` yielded an inhibition [2] of 16%.
With `O=C(NCCCNC12CC3CC(CC(C3)C1)C2)c1n[nH]c2ccccc12` the “inhibition (INH)” value [1] was 95.19%, the inhibition [2] was “inactive” and the “inhibition (INH)” value [3] was 86.91%.
In the case of `CN(C)c1cccc2c(S(=O)(=O)NCCCNC34CC5CC(CC(C5)C3)C4)cccc12`, the inhibition [4] is reported as “inactive”, the “inhibition (INH)” value [1] is reported as 62.97% and the inhibition [5] is reported as “inactive”. The inhibition [2] was 37%, the IC50 (Glutamate NMDA receptor) was 270 nM and the “inhibition (INH)” value [3] was 36.74%. For the same compound, the inhibition [6] was “inactive”.
For `CNc1ccccc1C(=O)NCCCNC12CC3CC(CC(C3)C1)C2`, the “inhibition (INH)” value [1] was 88.02%, the inhibition [2] was 12% and the “inhibition (INH)” value [3] was 87.91%.
Work on `O=C(NC12CC3CC(CC(C3)C1)C2)c1cc2ccccc2oc1=O` yielded an inhibition [2] of 20.3%.
With `N#Cc1c2ccccc2cn1CCCNC12CC3CC(CC(C3)C1)C2` the “inhibition (INH)” value [1] was 86.41%, the inhibition [2] was 13.6% and the “inhibition (INH)” value [3] was 45.92%.
